Results from different studies.
Lines come from different studies, so protocols differ.
Observed: cell growth or viability

For `CCCN1C(=O)[C@H](CC(C)C)NC(=O)[C@@H](N(C)C(=O)[C@H](CC2CCC2)NC(=O)[C@@H]2C[C@@H](F)CN2C(=O)[C@@](C)(O)C(F)(F)F)CCCCNC(=O)C2(CC2)NC(=O)[C@@H]1Cc1cc(Cl)ccc1Cl`, the GI50 was 41 nM (NCI-H526; MTT; 5 days).
For `CCc1c(C)c2ccc(OCc3nnc(S)n3N)c(C)c2oc1=O`, the viability was 5.38% (MDA-MB-231; MTT; 1000 µg/mL).
With `Cc1c(C(=O)O)ccc2c3n(nc12)[C@@H]1[C@H](C3)N(CC2CC2)[C@@]2(C(=O)Nc3cc(Cl)ccc32)[C@H]1c1cccc(Cl)c1F` the IC50 was 16 nM (hTERT-RPE1).
`C[C@@H]1CC[C@@H]([C@](O)(CNCc2ccccc2)COCc2ccc(F)cc2)[C@H](OCc2ccc(F)cc2)C1` has an inhibition of 101% (MDA-MB-231; MTT; 30 µM; 72 h).
The GI50 of `CC(C)C[C@@H]1NC(=O)[C@@H](N(C)C(=O)[C@H](CC2CCC2)NC(=O)[C@@H]2C[C@@H](F)CN2C(=O)C2(C(F)(F)F)CC(F)(F)C2)CCCCNC(=O)C2(CC2)NC(=O)[C@H](Cc2cc(Cl)ccc2Cl)N(C)C1=O` is reported as 240 nM (NCI-H526; MTT; 5 days).
`Cc1c(Cc2ccccc2)c(=O)oc2c(C)c(OCC(=O)NN=Cc3ccc([N+](=O)[O-])cc3)ccc12` gave a viability of 23.7% (MDA-MB-231; MTT; 125 µg/mL).
With `C[C@@H]1CC[C@@H]([C@](C)(O)CNCc2ccccc2)[C@H](OCc2ccccc2)C1` the inhibition was 76.8% (MDA-MB-231; MTT; 10 µM; 72 h).
The inhibition of `O=C(C=Cc1ccccc1)Nc1cc(-c2ccnc(N3CCOCC3)c2)ccn1` is reported as 78.3% (MDA-MB-231; MTT; 5 µM).
`C=CC(=O)NC1CCN(c2ncc3ncnc(Nc4ccc(Oc5ccc6c(c5)ncn6C)c(C)c4)c3n2)CC1` has an EC50 of 5190 nM (Panc 04.03).
`O=C(C=Cc1ccccc1)Nc1cc(-c2ccnc(N3CCC(O)CC3)c2)ccn1` gave an IC50 of 3 nM (MDA-MB-231; MTT; 72 h).
With `COc1cccc(CNC[C@@](C)(O)[C@@H]2CC[C@@H](C)C[C@H]2OCc2ccccc2)c1` the inhibition was 36% (MDA-MB-231; MTT; 10 µM; 72 h).
The viability of `CCNC(=S)NNC(=O)COc1ccc2c(C)c(CC)c(=O)oc2c1C` is reported as 84.5% (MDA-MB-231; MTT; 62.5 µg/mL).
The inhibition of `C=C(C)[C@@H]1CC[C@@H](C)C[C@H]1OCc1ccccc1` is reported as 21.9% (MDA-MB-231; MTT; 10 µM; 72 h).
The IC50 of `C[C@H](NC(=O)[C@H](CC(=O)NCC(C)(C)C)NC(=O)C(=O)c1c[nH]c2ccccc12)C(=O)NCc1ccc(F)cc1F` is reported as 8870 nM (A-375; resazurin; 48 h).
With `CCc1c(C)c2ccc(OCC=Cc3ccccc3)c(C)c2oc1=O` the viability was 2.75% (MDA-MB-231; MTT; 1000 µg/mL).
